IC50 data for one compound are collected here from ChEMBL document CHEMBL4364265, “Oridonin derivatives as potential anticancer drug candidates triggering apoptosis through mitochondrial pathway in the liver cancer cells” (Eur J Med Chem, 2019).

Molecules are shown by their SMILES.

Holding throughout (assay type): functional, cell-based
Assay [1] has as its system PLC-PRF-5. The experiment in a line: Antiproliferative activity against human PLC/PRF/5 cells incubated for 72 hrs in presence of oridonin by CCK8 cells. The conditions noted are these: PLC-PRF-5, 72 h.
For assay [2], the system named is PLC-PRF-5. The experiment in a line: Antiproliferative activity against human PLC/PRF/5 cells incubated for 72 hrs by CCK8 cells. The conditions noted are these: PLC-PRF-5, 72 h.
Assay [3] relates to HepG2. Description: Antiproliferative activity against human HepG2 cells incubated for 72 hrs by CCK8 cells. The settings on record: HepG2, 72 h. Put shortly: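 CCK-8 proliferation assay. 10,000 cells per well were preincubated 24 h at 37 °C with 5% CO2, then given compound dissolved in DMSO and incubated 72 h. CCK-8 was added for 4 h and absorbance read at 450 nm. IC50 was taken from dose-response curves as mean ± SEM of at least three independent experiments, with paclitaxel as positive control. HepG2 and L-O2 were grown in DMEM/10% FBS; A549 and RPMI-8226 in RPMI 1640/10% FBS.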

Assay [4] deals with HepG2. Description: Antiproliferative activity against human HepG2 cells incubated for 72 hrs in presence of oridonin by CCK8 cells. The conditions noted are these: HepG2, 72 h.

One may read the IC50 as the concentration that gives 50% inhibition. As to `COc1ccc(/C=C/C(=O)O)cc1` [4-METHOXYCINNAMIC ACID], the IC50 in the assay on PLC-PRF-5 [1] is 6.55 µM; in the assay on PLC-PRF-5 [2], greater than 100 µM; in the assay on HepG2 [3], greater than 100 µM; with HepG2 [4], 8.56 µM.
